Results published in ChEMBL document CHEMBL4840330, “Secoiridoids from Dogwood (Cornus officinalis) Potentiate Progesterone Signaling” (J Nat Prod, 2021).
Active and inactive are the calls of the source.

Columns and labels:
[1] = target: T1, Progesterone receptor (Homo sapiens) (UniProt P06401); assay: Potentiation of progesterone receptor B in progesterone-stimulated human Ishikawa cells assessed as induction of PRE/Luc transcriptional activity at 10 uM measured after 24 hrs by luciferase reporter gene assay relative to control
T1 sequence (whole entry): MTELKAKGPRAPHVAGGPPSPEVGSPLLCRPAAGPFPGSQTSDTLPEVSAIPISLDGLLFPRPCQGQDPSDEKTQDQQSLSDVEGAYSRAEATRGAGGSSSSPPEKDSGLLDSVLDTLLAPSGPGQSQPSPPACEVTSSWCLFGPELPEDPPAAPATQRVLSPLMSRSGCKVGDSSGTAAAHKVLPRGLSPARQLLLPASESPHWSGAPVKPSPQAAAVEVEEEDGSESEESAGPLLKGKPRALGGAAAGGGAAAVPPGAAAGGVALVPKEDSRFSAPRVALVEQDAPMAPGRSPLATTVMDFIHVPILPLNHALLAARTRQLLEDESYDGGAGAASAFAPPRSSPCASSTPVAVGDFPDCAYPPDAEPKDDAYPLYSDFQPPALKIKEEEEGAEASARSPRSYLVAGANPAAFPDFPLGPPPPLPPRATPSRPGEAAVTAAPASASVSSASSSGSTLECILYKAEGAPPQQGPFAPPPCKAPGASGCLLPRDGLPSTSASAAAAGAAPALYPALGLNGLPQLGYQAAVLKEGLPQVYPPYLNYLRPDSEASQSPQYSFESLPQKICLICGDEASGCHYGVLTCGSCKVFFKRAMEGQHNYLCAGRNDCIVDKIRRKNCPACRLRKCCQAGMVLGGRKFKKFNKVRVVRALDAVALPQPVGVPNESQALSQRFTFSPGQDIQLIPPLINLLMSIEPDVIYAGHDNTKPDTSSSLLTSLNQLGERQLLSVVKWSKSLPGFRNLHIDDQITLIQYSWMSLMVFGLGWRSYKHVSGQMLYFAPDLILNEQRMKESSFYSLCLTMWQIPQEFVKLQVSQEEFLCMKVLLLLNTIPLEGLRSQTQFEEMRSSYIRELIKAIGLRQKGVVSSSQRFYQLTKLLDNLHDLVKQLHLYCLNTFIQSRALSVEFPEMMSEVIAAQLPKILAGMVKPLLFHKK
In short: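 Ishikawa cells stably expressing PR-B co-treated with 1 nM progesterone plus test agent at 10 μM; PRE-luciferase reporter activity compared with 1 nM progesterone alone; n≥3; mean ± SEM, significance by p-value thresholds.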

[2] = target: T1, Progesterone receptor (Homo sapiens); assay: Induction of progesterone receptor B in human Ishikawa cells assessed as induction of PRE/Luc transcriptional activity at 10 uM measured after 24 hrs by luciferase reporter gene assay; format: cell-based
In short: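 Ishikawa cells stably expressing PR-B; test agent alone at 10 μM; PRE-driven luciferase reporter read-out; n≥3; mean ± SEM.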

SMILES	Activity ([1]; filed as activator) [%]	Activity [2]	Activity [1] [%]
C=C[C@H]1[C@H](O[C@@H]2O[C@H](CO)[C@@H](O)[C@H](O)[C@H]2O)OC=C(C(=O)O)[C@H]1CCOC(=O)c1cc(O)c(O)c(O)c1	42	inactive	
C=C[C@H]1[C@H](O[C@@H]2O[C@H](CO)[C@@H](O)[C@H](O)[C@H]2O)OC=C(C(=O)OC)[C@H]1CCOC(=O)c1cc(O)c(O)c(O)c1	43	inactive	
C=C[C@H]1[C@H](O[C@@H]2O[C@H](CO)[C@@H](O)[C@H](O)[C@H]2O)OC=C2C(=O)OCC[C@H]21		inactive	

The next lines start with the values.

Activity ([1]; filed as activator) [%]	Activity [2]	Activity [1] [%]	SMILES
	inactive		C=C[C@H]1C(O[C@@H]2O[C@H](CO)[C@@H](O)[C@H](O)[C@H]2O)OC=C(C(=O)O)[C@H]1CC(=O)O (stereo partly specified)
	inactive	29	COC(=O)C1=CO[C@@H](O[C@@H]2O[C@H](CO)[C@@H](O)[C@H](O)[C@H]2O)[C@@H]2[C@H](C)O[C@H](OC)C[C@H]12
	inactive	18	COC(=O)C1=CO[C@@H](O[C@@H]2O[C@H](CO)[C@@H](O)[C@H](O)[C@H]2O)[C@@H]2[C@H](C)O[C@@H](OC)C[C@H]12
	inactive		C=C[C@H]1C(O[C@@H]2O[C@H](CO)[C@@H](O)[C@H](O)[C@H]2O)OC=C(C(=O)OC)[C@H]1CC(=O)O (stereo partly specified)
